What was measured:
Rattus norvegicus [1] = test: In vivo kidneys distribution of [11C]-labeled compound in Fisher rat 10 min after injection via caudal vein along with 18 ug of unlabeled estradiol.; format: ADME, organism-based, Kidney; settings: iv
Summary of the method: (§1)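 Immature female Fisher rats, 3-4 weeks old, about 50 g. Tracer was HPLC-purified, dried, redissolved in ethanol and diluted in saline. […] Animals were killed by cardiac puncture at 10 min and tissues counted. Values are % injected dose/g normalized to 100 g body weight, mean ± SD of five rats. Rats were paired (with/without carrier) and compared by paired Student's t test.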

Rattus norvegicus [2] = test: In vivo muscle distribution of [11C]-labeled compound in Fisher rat 10 min after injection via caudal vein along with 18 ug of unlabeled estradiol.; format: ADME, organism-based, Muscle tissue; settings: iv; summary of the method: as §1
Rattus norvegicus [3] = organism: Rattus norvegicus; test: (§2) Tissue to blood ratio 10 min after injection of compound; format: functional
Summary of the method: (§3)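 Immature female Fisher rats, about 50 g. […] Rats were killed at 10 min and tissue and blood radioactivity counted. Results are tissue-to-blood ratios, mean ± SD of five rats, compared between paired animals by paired Student's t test (p < 0.05 significant).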

Rattus norvegicus [4] = organism: Rattus norvegicus; test: (§4) Tissue to blood ratio 10 min after injection of compound & Estradiol; format: functional; summary of the method: as §3
Rattus norvegicus [5] = test: In vivo muscle distribution of [11C]-labeled compound in Fisher rat 10 min after injection via caudal vein.; format: ADME, organism-based, Muscle tissue; settings: iv; summary of the method: as §1
Rattus norvegicus [6] = organism: Rattus norvegicus; test: as §4; format: functional; summary of the method: as §3; remark: listed apart in the source
Rattus norvegicus [7] = organism: Rattus norvegicus; test: as §2; format: functional; summary of the method: as §3; remark: listed apart in the source
Rattus norvegicus [8] = test: In vivo lung distribution of [11C]-labeled compound in Fisher rat 10 min after injection via caudal vein.; format: ADME, organism-based; settings: iv; summary of the method: as §1
Rattus norvegicus [9] = test: In vivo ovaries distribution of [11C]-labeled compound in Fisher rat 10 min after injection via caudal vein.; format: ADME, organism-based, Female gonad; settings: iv; summary of the method: as §1
Rattus norvegicus [10] = test: In vivo spleen distribution of [11C]-labeled compound in Fisher rat 10 min after injection via caudal vein.; format: ADME, organism-based; settings: iv; summary of the method: as §1
Rattus norvegicus [11] = test: In vivo lung distribution of [11C]-labeled compound in Fisher rat 10 min after injection via caudal vein along with 18 ug of unlabeled estradiol.; format: ADME, organism-based; settings: iv; summary of the method: as §1
Rattus norvegicus [12] = organism: Rattus norvegicus; test: as §4; format: functional; summary of the method: as §3; remark: listed apart in the source
Rattus norvegicus [13] = test: In vivo kidneys distribution of [11C]-labeled compound in Fisher rat 10 min after injection via caudal vein.; format: ADME, organism-based, Kidney; settings: iv; summary of the method: as §1
Rattus norvegicus [14] = test: In vivo uterus distribution of [11C]-labeled compound in Fisher rat 10 min after injection via caudal vein along with 18 ug of unlabeled estradiol.; format: ADME, organism-based; settings: iv; summary of the method: as §1
Rattus norvegicus [15] = test: In vivo adrenals distribution of [11C]-labeled compound in Fisher rat 10 min after injection via caudal vein along with 18 ug of unlabeled estradiol.; format: ADME, organism-based, Adrenal gland; settings: iv; summary of the method: as §1
Rattus norvegicus [16] = organism: Rattus norvegicus; test: as §2; format: functional; summary of the method: as §3; remark: listed apart in the source
Rattus norvegicus [17] = test: In vivo adrenals distribution of [11C]-labeled compound in Fisher rat 10 min after injection via caudal vein.; format: ADME, organism-based, Adrenal gland; settings: iv; summary of the method: as §1
Rattus norvegicus [18] = test: In vivo liver distribution of [11C]-labeled compound in Fisher rat 10 min after injection via caudal vein.; format: ADME, organism-based; settings: iv; summary of the method: as §1
Rattus norvegicus [19] = organism: Rattus norvegicus; test: as §2; format: functional; summary of the method: as §3; remark: listed apart in the source
Rattus norvegicus [20] = test: In vivo ovaries distribution of [11C]-labeled compound in Fisher rat 10 min after injection via caudal vein along with 18 ug of unlabeled estradiol.; format: ADME, organism-based, Female gonad; settings: iv; summary of the method: as §1
Rattus norvegicus [21] = organism: Rattus norvegicus; test: as §2; format: functional; summary of the method: as §3; remark: listed apart in the source
Rattus norvegicus [22] = test: In vivo spleen distribution of [11C]-labeled compound in Fisher rat 10 min after injection via caudal vein along with 18 ug of unlabeled estradiol.; format: ADME, organism-based; settings: iv; summary of the method: as §1
Rattus norvegicus [23] = organism: Rattus norvegicus; test: as §4; format: functional; summary of the method: as §3; remark: listed apart in the source
Rattus norvegicus [24] = organism: Rattus norvegicus; test: as §2; format: functional; summary of the method: as §3; remark: listed apart in the source
Rattus norvegicus [25] = test: In vivo liver distribution of [11C]-labeled compound in Fisher rat 10 min after injection via caudal vein along with 18 ug of unlabeled estradiol.; format: ADME, organism-based; settings: iv; summary of the method: as §1
Rattus norvegicus [26] = test: In vivo blood distribution of [11C]-labeled compound in Fisher rat 10 min after injection via caudal vein along with 18 ug of unlabeled estradiol.; format: ADME, organism-based; settings: iv; summary of the method: as §1
Rattus norvegicus [27] = organism: Rattus norvegicus; test: as §2; format: functional; summary of the method: as §3; remark: listed apart in the source
Rattus norvegicus [28] = organism: Rattus norvegicus; test: as §4; format: functional; summary of the method: as §3; remark: listed apart in the source
Rattus norvegicus [29] = organism: Rattus norvegicus; test: as §4; format: functional; summary of the method: as §3; remark: listed apart in the source
Rattus norvegicus [30] = organism: Rattus norvegicus; test: as §2; format: functional; summary of the method: as §3; remark: listed apart in the source
Rattus norvegicus [31] = test: In vivo blood distribution of [11C]-labeled compound in Fisher rat 10 min after injection via caudal vein.; format: ADME, organism-based; settings: iv; summary of the method: as §1
Rattus norvegicus [32] = test: In vivo uterus distribution of [11C]-labeled compound in Fisher rat 10 min after injection via caudal vein.; format: ADME, organism-based; settings: iv; summary of the method: as §1
Rattus norvegicus [33] = organism: Rattus norvegicus; test: as §4; format: functional; summary of the method: as §3; remark: listed apart in the source
Rattus norvegicus [34] = organism: Rattus norvegicus; test: as §4; format: functional; summary of the method: as §3; remark: listed apart in the source
Rattus norvegicus [35] = organism: Rattus norvegicus; test: as §4; format: functional; summary of the method: as §3; remark: listed apart in the source
Rattus norvegicus [36] = organism: Rattus norvegicus; test: as §4; format: functional; summary of the method: as §3; remark: listed apart in the source
Rattus norvegicus [37] = organism: Rattus norvegicus; test: as §2; format: functional; summary of the method: as §3; remark: listed apart in the source
Rattus norvegicus [38] = organism: Rattus norvegicus; test: as §4; format: functional; summary of the method: as §3; remark: listed apart in the source
Rattus norvegicus [39] = organism: Rattus norvegicus; test: as §2; format: functional; summary of the method: as §3; remark: listed apart in the source
Rattus norvegicus [40] = organism: Rattus norvegicus; test: as §2; format: functional; summary of the method: as §3; remark: listed apart in the source
Rattus norvegicus [41] = organism: Rattus norvegicus; test: as §4; format: functional; summary of the method: as §3; remark: listed apart in the source
Rattus norvegicus [42] = organism: Rattus norvegicus; test: as §2; format: functional; summary of the method: as §3; remark: listed apart in the source
Rattus norvegicus [43] = organism: Rattus norvegicus; test: as §4; format: functional; summary of the method: as §3; remark: listed apart in the source
Rattus norvegicus [44] = organism: Rattus norvegicus; test: as §2; format: functional; summary of the method: as §3; remark: listed apart in the source
Rattus norvegicus [45] = organism: Rattus norvegicus; test: as §4; format: functional; summary of the method: as §3; remark: listed apart in the source
Rattus norvegicus [46] = organism: Rattus norvegicus; test: as §4; format: functional; summary of the method: as §3; remark: listed apart in the source
Rattus norvegicus [47] = organism: Rattus norvegicus; test: as §2; format: functional; summary of the method: as §3; remark: listed apart in the source
Rattus norvegicus [48] = organism: Rattus norvegicus; test: as §2; format: functional; summary of the method: as §3; remark: listed apart in the source

| Injected dose/g (Rattus norvegicus [1]) [%] | Injected dose/g (Rattus norvegicus [2]) [%] | Injected dose/g (Rattus norvegicus [5]) [%] | Injected dose/g (Rattus norvegicus [8]) [%] | Injected dose/g (Rattus norvegicus [9]) [%] | Injected dose/g (Rattus norvegicus [10]) [%] | Injected dose/g (Rattus norvegicus [11]) [%] | Injected dose/g (Rattus norvegicus [13]) [%] | Injected dose/g (Rattus norvegicus [14]) [%] | Injected dose/g (Rattus norvegicus [15]) [%] | Injected dose/g (Rattus norvegicus [17]) [%] | Injected dose/g (Rattus norvegicus [18]) [%] | Injected dose/g (Rattus norvegicus [20]) [%] | Injected dose/g (Rattus norvegicus [22]) [%] | Injected dose/g (Rattus norvegicus [25]) [%] | Injected dose/g (Rattus norvegicus [26]) [%] | Injected dose/g (Rattus norvegicus [31]) [%] | Injected dose/g (Rattus norvegicus [32]) [%] | SMILES | other results |
| --- | --- | --- | --- | --- | --- | --- | --- | --- | --- | --- | --- | --- | --- | --- | --- | --- | --- | --- | --- |
| 5.1 | 1.3 | 1.1 | 2.1 | 2.5 | 2.4 | 2.1 | 2.9 | 6.2 | 5.3 | 6.5 | 8.5 | 3.5 | 1.6 | 7.8 | 1.3 | 0.81 | 5 | CCOC(=O)NCCOc1ccc(C(CC)C(CC)c2ccc(O)cc2)cc1 (stereo not drawn) | Tissue/Blood ratio (Rattus norvegicus [3]): 9; Tissue/Blood ratio (Rattus norvegicus [4]): 9.4; Tissue/Blood ratio (Rattus norvegicus [6]): 5.4; Tissue/Blood ratio (Rattus norvegicus [7]): 3.7; Tissue/Blood ratio (Rattus norvegicus [12]): 2.8; Tissue/Blood ratio (Rattus norvegicus [16]): 2.4; Tissue/Blood ratio (Rattus norvegicus [19]): 2.5; Tissue/Blood ratio (Rattus norvegicus [21]): 8; Tissue/Blood ratio (Rattus norvegicus [23]): 3.1; Tissue/Blood ratio (Rattus norvegicus [24]): 3; Tissue/Blood ratio (Rattus norvegicus [27]): 1.2; Tissue/Blood ratio (Rattus norvegicus [28]): 1.3; Tissue/Blood ratio (Rattus norvegicus [29]): 2.5; Tissue/Blood ratio (Rattus norvegicus [30]): 6.3; Tissue/Blood ratio (Rattus norvegicus [33]): 3.3; Tissue/Blood ratio (Rattus norvegicus [34]): 1.9 |
| 6.1 | 3.2 | 1.6 | 3.1 | 6.5 | 2.3 | 5.1 | 4.2 | 7.8 | 21.6 | 14.3 | 9.4 | 7.4 | 3.6 | 12.8 | 1.3 | 0.9 | 4.5 | CCOC(=O)NC1CC[C@H]2[C@@H]3CCc4cc(O)ccc4[C@H]3CC[C@]12C (stereo partly drawn) | Ratio (Rattus norvegicus [35]): 2.7; Ratio (Rattus norvegicus [36]): 4.3; Ratio (Rattus norvegicus [37]): 1.4; Ratio (Rattus norvegicus [38]): 6; Ratio (Rattus norvegicus [39]): 2.8; Ratio (Rattus norvegicus [40]): 18; Ratio (Rattus norvegicus [41]): 9.1; Ratio (Rattus norvegicus [42]): 9.1; Ratio (Rattus norvegicus [43]): 1.8; Ratio (Rattus norvegicus [16]): 3.7; Ratio (Rattus norvegicus [44]): 9.4; Ratio (Rattus norvegicus [45]): 6.2; Ratio (Rattus norvegicus [29]): 3.7; Ratio (Rattus norvegicus [46]): 14.9; Ratio (Rattus norvegicus [47]): 5.5; Ratio (Rattus norvegicus [48]): 4.8 |

Source: ChEMBL document CHEMBL1122634 (J Med Chem, 1984)
